Results: ChEMBL document CHEMBL1124334, “Hypolipidemic 2-[4-(1,1-dimethylethyl)phenyl]-4H-3,1-benzoxazin-4-ones. Structure-activity relationships of a novel series of high-density lipoprotein elevators” (1989)

Columns and labels:
Format in all cases: functional
Rattus norvegicus [1] = organism: Rattus norvegicus; assay: The compound was tested for % change in plasma triglycerides in normocholesterolemic rats at 0.2 % composition of dose with diet given in a period of 7 days
Summary of the method: (§1)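 Young male Wistar rats (120–150 g) fed basal powdered rodent diet ad libitum, with compound mixed into the diet at 0.2% w/w for 3 or 7 days. Plasma triglyceride and total cholesterol were then measured by standard enzymatic methods. Results are % change relative to controls.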

Rattus norvegicus [2] = assay: Percent change in plasma HDL cholesterol in cholesterol-fed rats at 200 mg/kg dose given in a period of 3 days
Summary of the method: (§2)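 Young male Wistar rats (120–150 g), groups of eight, fed ad libitum rodent diet with 0.5% w/w cholesterol and 0.25% cholic acid for 10 days. Compound suspended in 0.5% w/w tragacanth mucilage and given daily by stomach tube over the final 3 days; controls got vehicle. After overnight starvation, rats were killed 3 h post final dose and cardiac blood taken into heparin.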

Rattus norvegicus [3] = assay: Ratio of plasma HDL cholesterol/total cholesterol at 200 g/kg for 3 days; settings: in the assay text read “200 mg/kg” for “200 g/kg”; summary of the method: as §2
Rattus norvegicus [4] = assay: Percent change in plasma total cholesterol in cholesterol-fed rats at 200 mg/kg dose given in a period of 3 days; summary of the method: as §2
Rattus norvegicus [5] = organism: Rattus norvegicus; assay: The compound was tested for % change in plasma total cholesterol in normocholesterolemic rats at 0.2 % composition of dose with diet given in a period of 7 days; summary of the method: as §1
Rattus norvegicus [6] = assay: Percent change in plasma triglycerides in cholesterol-fed rats at 200 mg/kg dose given in a period of 3 days; summary of the method: as §2
Rattus norvegicus [7] = organism: Rattus norvegicus; assay: Change in plasma triglycerides in normocholesterolemic rats at 0.2 % composition of dose with diet given in a period of 3 days.; summary of the method: as §1
Rattus norvegicus [8] = organism: Rattus norvegicus; assay: Change in plasma total cholesterol in normocholesterolemic rats at 0.2 % composition of dose with diet given in a period of 3 days.; summary of the method: as §1
[9] = Ratio of plasma HDL cholesterol/total cholesterol at 25 mg/kg for 3 days; settings: dose 200 mg/kg; in the assay text read “200 mg/kg” for “25 mg/kg”; summary of the method: as §2
[10] = Ratio of plasma HDL cholesterol/total cholesterol at 100 mg/kg for 3 days; summary of the method: as §2
Rattus norvegicus [11] = assay: The compound was tested for % change in plasma triglycerides in cholesterol-fed rats at 100 mg/kg dose given in a period of 3 days; summary of the method: as §2
Rattus norvegicus [12] = assay: The compound was tested for % change in plasma triglycerides in cholesterol-fed rats at 50 mg/kg dose given in a period of 3 days; summary of the method: as §2
Rattus norvegicus [13] = assay: The compound was tested for % change in plasma HDL cholesterol in cholesterol-fed rats at 100 mg/kg dose given in a period of 3 days; summary of the method: as §2
Rattus norvegicus [14] = organism: Rattus norvegicus; assay: tested for % change in plasma triglycerides in normocholesterolemic rats at 0.2 % composition of dose with diet given in a period of 3 days; summary of the method: as §1
Rattus norvegicus [15] = assay: The compound was tested for % change in plasma total cholesterol in cholesterol-fed rats at 50 mg/kg dose given in a period of 3 days; summary of the method: as §2
Rattus norvegicus [16] = assay: The compound was tested for % change in plasma total cholesterol in cholesterol-fed rats at 100 mg/kg dose given in a period of 3 days; summary of the method: as §2
Rattus norvegicus [17] = assay: The compound was tested for % change in plasma HDL cholesterol in cholesterol-fed rats at 50 mg/kg dose given in a period of 3 days; summary of the method: as §2
[18] = Ratio of plasma HDL cholesterol/total cholesterol at 50 mg/kg for 3 days; summary of the method: as §2
Rattus norvegicus [19] = organism: Rattus norvegicus; assay: Tested for % change in plasma triglycerides in normocholesterolemic rats at 0.2 % composition of dose with diet given in a period of 3 days; summary of the method: as §1
Rattus norvegicus [20] = organism: Rattus norvegicus; assay: Tested for % change in plasma total cholesterol in normocholesterolemic rats at 0.2 % composition of dose with diet given in a period of 3 days; summary of the method: as §1

| Structure (SMILES) | Change (Rattus norvegicus [1]) [%] | Change (Rattus norvegicus [2]) [%] | Change in HDL/total cholesterol ratio (Rattus norvegicus [3]) | Change (Rattus norvegicus [4]) [%] | Change (Rattus norvegicus [5]) [%] | Change (Rattus norvegicus [6]) [%] | Change (Rattus norvegicus [7]) [%] | Change (Rattus norvegicus [8]) [%] | other results |
| --- | --- | --- | --- | --- | --- | --- | --- | --- | --- |
| CC(C)(C)c1ccc(-c2nc3ccc(Cl)cc3c(=O)o2)cc1 | -36 | 16 | 31 | -18 | -31 | -30 | – | – | – |
| COC(=O)c1cc(C)ccc1NC(=O)c1ccc(C(C)(C)C)cc1 | – | 25 | 46 | -20 | – | 68 | -8 | -4 | – |
| CC(C)(C)c1ccc(C(=O)Nc2ccc(Br)cc2C(N)=O)cc1 | – | -1 | 4 | -8 | – | -11 | 29 | 4 | – |
| Cc1ccc2nc(-c3ccccc3)oc(=O)c2c1 | -1 | -2 | – | -2 | -12 | -4 | – | – | Ratio [9]: 4 |
| Cc1ccc2nc(-c3ccc(C(C)C)cc3)oc(=O)c2c1 | – | 33 | – | -26 | – | -17 | 7 | -11 | Ratio [9]: 79 |
| CC(C)(C)c1ccc(C(=O)Nc2ccc(Br)cc2C(=O)O)cc1 | – | 24 | 70 | -29 | – | -26 | -20 | -56 | – |
| CC(C)(C)c1ccc(-c2nc3ccccc3c(=O)o2)cc1 | -32 | 49 | 131 | -41 | -24 | -26 | – | – | – |
| COC(=O)c1cc(Br)ccc1NC(=O)c1ccc(C(C)(C)C)cc1 | – | -7 | 70 | -49 | – | -22 | -7 | -34 | – |
| CC(C)(C)c1ccc(-c2nc3ccc(C(C)(C)C)cc3c(=O)o2)cc1 | – | 30 | -17 | 63 | – | 52 | -17 | -15 | – |
| CN(C)c1ccc2nc(-c3ccc(C(C)(C)C)cc3)oc(=O)c2c1 | – | 26 | 22 | -4 | – | 16 | -12 | 10 | – |
| O=C(O)c1cccnc1 [NIACIN] | -3 | 20 | – | -29 | -4 | -39 | – | – | Ratio (Rattus norvegicus [3]): 63 |
| CC(C)(C)c1ccc(-c2nc3ccc(Br)cc3c(=O)o2)cc1 | -40 | 74 | 114 | -25 | -39 | -3 | – | -47 | Ratio [10]: 110; Change (Rattus norvegicus [11]): -6%; Change (Rattus norvegicus [12]): 6%; Change (Rattus norvegicus [13]): 71%; Change (Rattus norvegicus [14]): -16%; Change (Rattus norvegicus [15]): -12%; Change (Rattus norvegicus [16]): -25%; Change (Rattus norvegicus [17]): 40%; Ratio [18]: 49 |
| CC(C)(C)c1ccc(-c2nc3ccc(NS(C)(=O)=O)cc3c(=O)o2)cc1 | – | 22 | 27 | -16 | – | 6 | -8 | -3 | – |
| Cc1ccc2nc(-c3ccc(C(C)(C)C)cc3)nc(O)c2c1 | – | 24 | 25 | -17 | – | -18 | 28 | 1 | – |
| CCCCc1ccc2nc(-c3ccc(C(C)(C)C)cc3)oc(=O)c2c1 | – | 65 | 69 | -4 | – | 22 | -32 | -3 | – |
| Cc1ccc2nc(-c3cccc(C(C)(C)C)c3)oc(=O)c2c1 | 25 | 50 | – | 43 | -4 | 22 | – | – | Ratio [9]: 3 |
| COc1ccc2nc(-c3ccc(C(C)(C)C)cc3)oc(=O)c2c1 | – | 21 | – | -28 | – | -26 | -52 | -48 | Ratio (Rattus norvegicus [3]): 52 |

| Structure (SMILES) | Change (Rattus norvegicus [1]) [%] | Change (Rattus norvegicus [2]) [%] | Change in HDL/total cholesterol ratio (Rattus norvegicus [3]) | Change (Rattus norvegicus [4]) [%] | Change (Rattus norvegicus [5]) [%] | Change (Rattus norvegicus [6]) [%] | Change (Rattus norvegicus [7]) [%] | Change (Rattus norvegicus [8]) [%] | other results |
| --- | --- | --- | --- | --- | --- | --- | --- | --- | --- |
| Cc1ccc2nc(-c3ccc(C(C)(C)C)cc3)n(C)c(=O)c2c1 | – | 6 | -5 | 2 | – | 8 | -3 | 2 | – |
| CC(C)(C)c1ccc(-c2nc3ccc(-c4ccccc4)cc3c(=O)o2)cc1 | – | 60 | 74 | -8 | – | 0 | 1 | 0 | – |
| Cc1ccc(NC(=O)c2ccc(C(C)(C)C)cc2)c(C(=O)O)c1 | – | 91 | 47 | -9 | – | 8 | – | – | Change (Rattus norvegicus [19]): -16%; Change (Rattus norvegicus [20]): -15% |
| CNc1nc(-c2ccc(C(C)(C)C)cc2)nc2ccc(C)cc12 | – | 10 | -12 | 27 | – | 79 | – | – | – |
| CC(C)(C)c1ccc(-c2nc3ccc([N+](=O)[O-])cc3c(=O)o2)cc1 | -27 | -8 | 13 | -23 | 1 | -19 | – | – | – |
| CCOC(=O)C(C)(C)Oc1ccc(Cl)cc1 [CLOFIBRATE] | -48 | -10 | 8 | -30 | -27 | -10 | – | – | – |
| CN(C(=O)c1ccc(C(C)(C)C)cc1)c1ccc(Br)cc1C(=O)O | – | 33 | 59 | -22 | – | -13 | 10 | -10 | – |
| Cc1ccc2nc(Cc3ccc(C(C)(C)C)cc3)oc(=O)c2c1 | – | -19 | -27 | 1 | – | 27 | – | – | – |
| CC(C)(C)c1ccc(-c2nc3ccc(NS(=O)(=O)c4ccccc4)cc3c(=O)o2)cc1 | – | 30 | 35 | 7 | – | -7 | 27 | 5 | – |
| COC(=O)c1ccc2nc(-c3ccc(C(C)(C)C)cc3)oc(=O)c2c1 | – | 18 | -4 | 29 | – | 0 | -13 | -2 | – |
| CC(C)(C)c1ccc(-c2nc3ccc(I)cc3c(=O)o2)cc1 | -35 | 17 | 50 | -26 | -48 | -3 | – | – | – |
| CC(C)(C)c1ccc(C(=O)O)cc1 | -41 | -50 | 60 | -62 | -38 | -38 | – | – | – |
| CC(C)(C)c1ccc(-c2nc3ccc(N)cc3c(=O)o2)cc1 | – | 4 | 25 | -25 | – | -11 | 1 | 4 | – |
| CC(C)(C)c1ccc(-c2nc3ccc(C(F)(F)F)cc3c(=O)o2)cc1 | – | -8 | 11 | -18 | – | -6 | -45 | -40 | – |
| CCCCCCCCc1ccc2nc(-c3ccc(C(C)(C)C)cc3)oc(=O)c2c1 | – | 35 | 29 | -9 | – | -7 | -14 | -1 | – |
| Cc1ccc2nc(-c3ccccc3C(C)(C)C)oc(=O)c2c1 | -13 | -3 | – | -6 | -11 | -25 | – | – | Ratio [9]: 6 |
